From ChEMBL document CHEMBL2150885, “Dual anticoagulant/antiplatelet persulfated small molecules” (Eur J Med Chem, 2011)
Active and inactive are the calls of the source. The calls are words filed in the database; no cut-off is given here.

What was measured:
Plasma [1] = test: Anticoagulant activity in human plasma assessed as effect on prothrombin level by PT clotting time with factor II deficient plasma at 1 x 10^-3 M
Plasma [2] = test: Anticoagulant activity in human plasma assessed as effect on APC level using CBS 42.46 as synthetic substrate at 1 x 10^-3 M; format: functional
Procedure, shortened: (§1)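 Compound in saline added to citrated human plasma. Protein C activated by a snake venom-derived activator; enzyme formed quantified by amidolytic activity on chromogenic substrate CBS 42.46. Calibration curve linear 3–150%; normal and pathological control plasmas verify accuracy. Compounds at 1 × 10⁻³ M.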

MCF7 = test: Cytotoxicity against human ER-positive MCF7 cells at 1.5 x 10^-4 after 48 hrs; format: cell-based; details: mcf7, 48 h
NCI-H460 = test: Cytotoxicity against human NCI-H460 cells at 1.5 x 10^-4 after 48 hrs; format: cell-based; details: nci-h460, 48 h
Platelet [3] = test: Antiplatelet activity against thrombin receptor-activating peptide-6-induced platelet aggregation in human blood at 6.25 x 10^-4 M measured for 6 mins by multiplate electrical impedance aggregometry; format: functional, cell-based
Procedure, shortened: (§2)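 Hirudin-anticoagulated (final […]) healthy-donor whole blood, used within 0.5–1 h. Compound in saline to final 6.25 × 10⁻⁴ M; saline control, acetylsalicylic acid 6.25 × 10⁻⁴ M reference. Blood mixed with saline at 37 °C for 180 s, then agonist at final TRAP-6 […], arachidonic acid 0.5 mM or ADP […]. Impedance recorded 6 min; AUC from mean of two curves, accepted if within 20%.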

Mus musculus = species: Mus musculus; test: Acute hepatic toxicity in CD1 mouse; format: organism-based; details: in vivo
Plasma [4] = test: Anticoagulant activity in human plasma assessed as effect on APC level using CBS 42.46 as synthetic substrate; format: functional, cell-free
Procedure, shortened: as §1

[5] = Cytotoxicity against human A375-C5 cells at 1.5 x 10^-4 after 48 hrs; format: cell-based; details: a375-c5, 48 h
Platelet [6] = test: Antiplatelet activity against adenosine diphosphate-induced platelet aggregation in human blood at 6.25 x 10^-4 M measured for 6 mins by multiplate electrical impedance aggregometry; format: functional, cell-based
Procedure, shortened: as §2

Platelet [7] = test: Antiplatelet activity against arachidonic acid-induced platelet aggregation in human blood at 6.25 x 10^-4 M measured for 6 mins by multiplate electrical impedance aggregometry; format: functional, cell-based
Procedure, shortened: as §2

Plasma [8] = test: Anticoagulant activity in human plasma assessed as effect on prothrombin level by PT clotting time with factor II deficient plasma
[9] = Antiplatelet activity against collagen-ADP-activated platelet in human blood assessed as closure time at 6.25 x 10^-4 M; format: functional
Procedure, shortened: (§3)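 Healthy-donor whole blood collected into hirudin (final […]), analysed within 0.5–1 h. Closure time measured in a PFA-100 under high shear through an aperture, platelets activated by a collagen-coated membrane with ADP or epinephrine.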

Blood [10] = test: Anticoagulant activity in human whole blood assessed as clotting formation time at 3.12 x 10'4 M by InTEM-TEG assay; format: functional
Procedure, shortened: (§4)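 Citrated whole blood (citrate:blood 1:9) from healthy donors. Compound in saline diluted 1:16 into blood to final 3.12 × 10⁻⁴ or 6.25 × 10⁻⁴ M; saline control. Thromboelastography with intrinsic activator (InTEM); R clotting time and K clot formation time in s. Mean of three independent experiments in duplicate.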

[11] = target: Coagulation factor X (Homo sapiens) (UniProt P00742); test: Inhibition of human factor 10a using CH3SO2-D-Leu-Gly-Arg-pNA, AcOH as substrate at 1 x 10^-3 M by chromogenic substrate hydrolysis assay
Procedure, shortened: (§5)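 Chromogenic hydrolysis in 50 mM Tris/HCl pH 8.3, 227 mM NaCl, 0.1% BSA, with and without bovine antithrombin III (1 U/mL final). Human factor Xa 0.5 U/mL with CBS 31.39 […], or human thrombin 0.06 U/mL with Chromozym TH […]. Absorbance at 405 nm, enzyme-free blank subtracted; initial slope vs water control gives % inhibition. Compounds at 1 × 10⁻³ M; n = 6.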

[12] = Antiplatelet activity against collagen-epinephrine-activated platelet in human blood assessed as closure time at 6.25 x 10^-4 M; format: functional
Procedure, shortened: as §3

Blood [13] = test: Anticoagulant activity in human whole blood assessed as clotting time at 3.12 x 10'4 M by thromboelastography assay; format: functional
Procedure, shortened: as §4

Plasma [14] = test: Anticoagulant activity in human plasma assessed as concentration required to double prothrombin time; format: functional
Procedure, shortened: (§6)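 Pooled citrated human plasma; compounds in water (10% DMSO for some), final 5 × 10⁻³ to 0.05 × 10⁻³ M; heparin 0.1–10 UI/mL as reference. APTT, PT and TT measured on a coagulometer with commercial kits, clotting time in s. Duplicates repeated on three days (n = 6). Concentration doubling clotting time obtained by linear regression of each concentration-response curve.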

Plasma [15] = test: Anticoagulant activity in human plasma assessed as concentration required to double activated partial thromboplastin time; format: functional
Procedure, shortened: as §6

[16] = Metabolic stability of the compound in human plasma assessed as compound remaining after 3 hrs by IP-RP-HPLC analysis; format: ADME, cell-free; details: read-out: Stability
Procedure, shortened: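 Compound at 25 mM final in human plasma diluted 1:1 with PBS pH 7.4, shaken at 37 °C; sampled at 0 and 180 min, three independent samples. TBA buffer (pH 8) added for ion-pairing, quenched with 4× cold acetonitrile, centrifuged, filtered, dried, redissolved in mobile phase. Quantified by ion-pairing RP-HPLC on C-18, phosphate/TBA buffer:acetonitrile 55:45, 1.0 mL/min.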

[17] = target: Antithrombin-III (Bos taurus) (UniProt P41361); test: Inhibition of bovine antithrombin-3 at 1 x 10^-3 M
[18] = target: Prothrombin (Homo sapiens) (UniProt P00734); test: Inhibition of human thrombin using Tosyl-Gly-Pro-Arg-p-nitroaniline as substrate at 1 x 10^-3 M by chromogenic substrate hydrolysis assay
Procedure, shortened: as §5

Plasma [19] = test: Anticoagulant activity in human plasma assessed as concentration required to double thrombin time; format: functional
Procedure, shortened: as §6

Sequence of Antithrombin-III (Bos taurus) (P41361 whole entry): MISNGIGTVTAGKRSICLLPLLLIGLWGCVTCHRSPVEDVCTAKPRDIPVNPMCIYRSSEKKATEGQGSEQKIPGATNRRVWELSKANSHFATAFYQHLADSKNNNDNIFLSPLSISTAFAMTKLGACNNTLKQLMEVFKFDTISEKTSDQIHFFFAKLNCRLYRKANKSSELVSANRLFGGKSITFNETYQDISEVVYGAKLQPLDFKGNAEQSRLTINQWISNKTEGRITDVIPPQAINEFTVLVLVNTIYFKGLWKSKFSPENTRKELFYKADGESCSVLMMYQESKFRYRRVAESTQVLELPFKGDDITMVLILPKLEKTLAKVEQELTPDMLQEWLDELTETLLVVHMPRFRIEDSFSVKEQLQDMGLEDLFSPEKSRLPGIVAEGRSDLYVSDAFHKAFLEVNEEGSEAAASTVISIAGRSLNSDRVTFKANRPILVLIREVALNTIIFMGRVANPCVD
Sequence of Coagulation factor X (Homo sapiens) (P00742 41-179 limits assumed): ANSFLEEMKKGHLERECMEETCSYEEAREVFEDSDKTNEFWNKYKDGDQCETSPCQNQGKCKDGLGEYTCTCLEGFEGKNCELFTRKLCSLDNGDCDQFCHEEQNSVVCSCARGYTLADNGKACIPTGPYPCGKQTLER
Sequence of Coagulation factor X (Homo sapiens) (P00742 235-488 limits assumed): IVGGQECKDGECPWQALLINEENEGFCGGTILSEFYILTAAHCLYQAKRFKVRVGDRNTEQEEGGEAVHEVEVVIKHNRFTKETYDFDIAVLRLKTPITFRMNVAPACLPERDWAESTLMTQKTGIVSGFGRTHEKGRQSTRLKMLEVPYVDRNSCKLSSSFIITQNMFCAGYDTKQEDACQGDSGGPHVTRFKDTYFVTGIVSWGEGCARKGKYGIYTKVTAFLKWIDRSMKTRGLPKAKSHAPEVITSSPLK

## C[C@@H]1O[C@@H](OC[C@H]2O[C@@H](Oc3c(-c4ccc(OS(=O)(=O)[O-])c(OS(=O)(=O)[O-])c4)oc4cc(OS(=O)(=O)[O-])cc(OS(=O)(=O)[O-])c4c3=O)[C@H](OS(=O)(=O)[O-])[C@@H](OS(=O)(=O)[O-])[C@@H]2OS(=O)(=O)[O-])[C@H](OS(=O)(=O)[O-])[C@H](OS(=O)(=O)[O-])[C@H]1OS(=O)(=O)[O-].[Na+].[Na+].[Na+].[Na+].[Na+].[Na+].[Na+].[Na+].[Na+].[Na+]
Plasma [1]
  Activity: 9%
Plasma [2]
  Activity: 28.5%
MCF7
  Activity: Non-toxic
NCI-H460
  Activity: Non-toxic
Platelet [3]
  AUC: 950 AU.min
Mus musculus
  Activity: Non-toxic
Plasma [4]
  Activity: Dose-dependent effect
[5]
  Activity: Non-toxic
Platelet [6]
  AUC: 230 AU.min
Platelet [7]
  AUC: 215 AU.min
Plasma [8]
  Activity: Dose-dependent effect

## O=S(=O)([O-])OC[C@H]1O[C@@H](Oc2cc(/C=C/c3ccc(OS(=O)(=O)[O-])cc3)cc(OS(=O)(=O)[O-])c2)[C@H](OS(=O)(=O)[O-])[C@@H](OS(=O)(=O)[O-])[C@@H]1OS(=O)(=O)[O-].[Na+].[Na+].[Na+].[Na+].[Na+].[Na+]
[9]
  Time: 212 s
Blood [10]
  Time: 136 s
[11]
  inhibition: inactive
Plasma [1]
  Activity: 12%
[12]
  Time: 273 s
Blood [13]
  Time: 447 s
Plasma [2]
  Activity: 50.5%
MCF7
  Activity: Non-toxic
NCI-H460
  Activity: Non-toxic
Plasma [14]
  2PT: 1.77 mM
  Activity: Dose-dependent effect
Plasma [15]
  2aPTT: 0.146 mM
  Activity: Dose-dependent effect
[16]
  remaining at 3 h: 95%
Platelet [3]
  AUC: 1020 AU.min
[17]
  inhibition: inactive
Plasma [4]
  Activity: Dose-dependent effect
[5]
  Activity: Non-toxic
Platelet [6]
  AUC: 173 AU.min
Platelet [7]
  AUC: 400 AU.min
[18]
  inhibition: inactive
Plasma [8]
  Activity: Dose-dependent effect
Plasma [19]
  Activity: Dose-dependent effect
Plasma [19]; record 2
  Activity: 1.95 mM
